Laboratory results taken from ChEMBL document CHEMBL2390866, “Novel pyrimidoazepine analogs as serotonin 5-HT(2A) and 5-HT(2C) receptor ligands for the treatment of obesity” (Eur J Med Chem, 2013).

What was measured:
[1] = Drug uptake in Sprague-Dawley rat brain at 10 mg/kg, po measured at 2 hrs; type: ADME, organism-based; parameters: dose 10 mg/kg, route oral; conditions: read-out: Drug uptake
How it was run: (§1)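 Rats fasted 12 h, then dosed orally by gavage or by bolus tail-vein injection at 2 ml/kg. Compound given as a 5 mg/ml solution in N-methyl-2-pyrrolidone/Tween 80/water (1:2:7). Samples taken at various times (n = 5) and stored at −70 °C. Plasma deproteinized with acetonitrile containing carbamazepine internal standard, then quantified by LC-MS/MS.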

[2] = Plasma concentration in Sprague-Dawley rat at 10 mg/kg, iv measured at 2 hrs; type: ADME, organism-based; parameters: dose 10 mg/kg, route intravenous; how it was run: as §1
[3] = Drug excretion in Sprague-Dawley rat at 10 mg/kg, po; type: ADME, organism-based; parameters: dose 10 mg/kg, route oral; conditions: in vivo, read-out: Ae; how it was run: as §1
[4] = Drug excretion in Sprague-Dawley rat at 10 mg/kg, iv; type: ADME, organism-based; parameters: dose 10 mg/kg, route intravenous; conditions: in vivo, read-out: Ae; how it was run: as §1
[5] = Mean residence time in Sprague-Dawley rat at 10 mg/kg, iv; type: ADME, organism-based; parameters: dose 10 mg/kg, route intravenous; conditions: in vivo; how it was run: as §1
[6] = Tmax in Sprague-Dawley rat at 10 mg/kg, po; type: ADME, organism-based; parameters: dose 10 mg/kg, route oral; conditions: in vivo; how it was run: as §1
[7] = Terminal half life in Sprague-Dawley rat at 10 mg/kg, po; type: ADME, organism-based; parameters: dose 10 mg/kg, route oral; conditions: in vivo, read-out: beta t1/2; how it was run: as §1
[8] = Terminal half life in Sprague-Dawley rat at 10 mg/kg, iv; type: ADME, organism-based; parameters: dose 10 mg/kg, route intravenous; conditions: in vivo, read-out: beta t1/2; how it was run: as §1
Mus musculus [9] = assay: Antiobesity activity in B6.V/J ob/ob mouse assessed as change in gonadal adipose tissue weight at 50 mg/kg, po bid measured after 14 days (reference value: 3.599 +/- 0.155 g); type: functional
Mus musculus [10] = assay: Antiobesity activity in B6.V/J ob/ob mouse assessed as change in gonadal adipose tissue weight at 5 mg/kg, po bid measured after 14 days (reference value: 3.599 +/- 0.155 g); type: functional
Mus musculus [11] = assay: Antiobesity activity in B6.V/J ob/ob mouse assessed as change in gonadal adipose tissue weight at 25 mg/kg, po bid measured after 14 days (reference value: 3.599 +/- 0.155 g); type: functional
Mus musculus [12] = assay: Antiobesity activity in B6.V/J ob/ob mouse assessed as change in kidney weight at 25 mg/kg, po bid measured after 14 days (reference value: 0.339 +/- 0.009 g); type: functional
Mus musculus [13] = assay: Antiobesity activity in B6.V/J ob/ob mouse assessed as change in thymus weight at 5 mg/kg, po bid measured after 14 days (reference value: 0.029 +/- 0.006 g); type: functional
Mus musculus [14] = assay: Antiobesity activity in B6.V/J ob/ob mouse assessed as change in spleen weight at 5 mg/kg, po bid measured after 14 days (reference value: 0.097 +/- 0.052 g); type: functional
Mus musculus [15] = assay: Antiobesity activity in B6.V/J ob/ob mouse assessed as change in liver weight at 5 mg/kg, po bid measured after 14 days (reference value: 3.396 +/- 0.162 g); type: functional
Mus musculus [16] = assay: Antiobesity activity in B6.V/J ob/ob mouse assessed as change in brain weight at 5 mg/kg, po bid measured after 14 days (reference value: 0.340 +/- 0.017 g); type: functional
Mus musculus [17] = assay: Antiobesity activity in B6.V/J ob/ob mouse assessed as inhibition of food intake at 25 mg/kg, po bid measured after 14 days relative to vehicle-treated control; type: functional; conditions: 336 h
Mus musculus [18] = assay: Antiobesity activity in C57BL/6 mouse assessed as inhibition of body weight gain at 50 mg/kg, po qd measured after 14 days relative to vehicle-treated control; type: functional; conditions: C57BL/6, 336 h
Mus musculus [19] = assay: Antiobesity activity in B6.V/J ob/ob mouse assessed as inhibition of body weight gain at 12.5 mg/kg, ip measured after 12 hrs relative to vehicle-treated control; type: functional; conditions: route intraperitoneal
Mus musculus [20] = assay: Antiobesity activity in B6.V/J ob/ob mouse assessed as inhibition of food intake at 12.5 mg/kg, ip measured up to 12 hrs relative to vehicle-treated control; type: functional; conditions: route intraperitoneal
How it was run: (§2)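 Male mice were acclimated 1 week at 23 ± 3 °C and 50 ± 20% humidity, then fasted 24 h. They were dosed once intraperitoneally with vehicle or compound: 50 mg/kg in C57BL/6, or 12.5, 25 or 50 mg/kg in B6.V-Lep^ob/J. Food intake was measured at 2, 6 and 12 h versus vehicle control.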

Mus musculus [21] = assay: Antiobesity activity in B6.V/J ob/ob mouse assessed as inhibition of food intake at 12.5 mg/kg, ip measured up to 2 hrs relative to vehicle-treated control; type: functional; conditions: route intraperitoneal; how it was run: as §2
D(2) dopamine receptor = D(2) dopamine receptor (Homo sapiens, UniProt P14416); assay: Displacement of [3H]-methylspiperone from dopamine D2L receptor (unknown origin) after 60 mins
Chain of D(2) dopamine receptor (P14416 whole entry): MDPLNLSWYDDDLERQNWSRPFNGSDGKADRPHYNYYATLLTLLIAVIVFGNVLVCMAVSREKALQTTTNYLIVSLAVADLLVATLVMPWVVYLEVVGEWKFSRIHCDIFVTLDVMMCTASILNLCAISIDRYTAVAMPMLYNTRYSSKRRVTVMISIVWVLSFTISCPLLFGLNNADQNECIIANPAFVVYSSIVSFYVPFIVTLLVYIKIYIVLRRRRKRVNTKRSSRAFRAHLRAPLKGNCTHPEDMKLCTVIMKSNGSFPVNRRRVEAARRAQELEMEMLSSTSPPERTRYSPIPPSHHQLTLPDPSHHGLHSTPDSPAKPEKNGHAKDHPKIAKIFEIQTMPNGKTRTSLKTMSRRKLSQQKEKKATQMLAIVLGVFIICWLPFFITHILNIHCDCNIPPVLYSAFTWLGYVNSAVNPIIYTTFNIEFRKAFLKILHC
How it was run: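 Receptor membranes incubated at 27 °C, 60 min for D2L and 30 min for D3, with [3H]methylspiperone (0.2 nM for D2L, 0.25 nM for D3) and test compound at a range of concentrations. Buffer was 50 mM Tris-HCl pH 7.4, 10 mM MgCl2, 1 mM EDTA, 120 mM NaCl. Nonspecific binding defined with haloperidol (D2) or GR103691 (D3). IC50 obtained by nonlinear regression.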

[22] = Displacement of [3H]-YM-09151-2 from cloned dopamine D4.2 receptor (unknown origin) expressed in Sf9 cells after 60 mins; parameters: species or system Homo sapiens
How it was run: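 Sf9 membranes with cloned D4.2 receptor incubated with 0.2 nM [3H]YM-09151-2 for 60 min at 27 °C in 50 mM Tris-HCl pH 7.4, 5 mM MgCl2, 5 mM EDTA, 5 mM KCl, 1.5 mM CaCl2. Clozapine defined nonspecific binding. Filtered on glass-fiber filters presoaked in 0.3% PEI.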

[23] = molecular target: T1, 5-hydroxytryptamine receptor 1A (Homo sapiens, UniProt P08908); assay: Displacement from [3H]8-OH-DPAT from human recombinant 5HT-1A receptor expressed in HEK293 cells after 120 mins; type: cell-based
T1 sequence (P08908 whole entry): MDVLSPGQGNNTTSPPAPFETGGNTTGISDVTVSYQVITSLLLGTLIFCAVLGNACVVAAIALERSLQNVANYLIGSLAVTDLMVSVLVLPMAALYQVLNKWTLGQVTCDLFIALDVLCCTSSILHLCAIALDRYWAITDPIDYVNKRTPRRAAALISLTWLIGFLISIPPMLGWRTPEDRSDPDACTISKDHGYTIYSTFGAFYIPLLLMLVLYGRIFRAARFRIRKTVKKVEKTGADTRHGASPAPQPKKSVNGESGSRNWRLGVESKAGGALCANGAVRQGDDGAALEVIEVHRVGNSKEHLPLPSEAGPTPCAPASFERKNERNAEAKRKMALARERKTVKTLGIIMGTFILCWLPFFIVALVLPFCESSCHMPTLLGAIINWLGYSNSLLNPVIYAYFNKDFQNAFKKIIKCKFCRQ
How it was run: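 Membranes from HEK293-EBNA cells stably expressing recombinant human 5-HT1A. Incubated with 2 nM [3H]8-OH-DPAT and test compound at a range of concentrations in 50 mM Tris-HCl pH 7.4 with 5 mM MgSO4.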

[24] = molecular target: 5-hydroxytryptamine receptor 2B (Homo sapiens, UniProt P41595); assay: Displacement of […] from human recombinant 5HT-2B receptor
Chain of 5-hydroxytryptamine receptor 2B (P41595 whole entry): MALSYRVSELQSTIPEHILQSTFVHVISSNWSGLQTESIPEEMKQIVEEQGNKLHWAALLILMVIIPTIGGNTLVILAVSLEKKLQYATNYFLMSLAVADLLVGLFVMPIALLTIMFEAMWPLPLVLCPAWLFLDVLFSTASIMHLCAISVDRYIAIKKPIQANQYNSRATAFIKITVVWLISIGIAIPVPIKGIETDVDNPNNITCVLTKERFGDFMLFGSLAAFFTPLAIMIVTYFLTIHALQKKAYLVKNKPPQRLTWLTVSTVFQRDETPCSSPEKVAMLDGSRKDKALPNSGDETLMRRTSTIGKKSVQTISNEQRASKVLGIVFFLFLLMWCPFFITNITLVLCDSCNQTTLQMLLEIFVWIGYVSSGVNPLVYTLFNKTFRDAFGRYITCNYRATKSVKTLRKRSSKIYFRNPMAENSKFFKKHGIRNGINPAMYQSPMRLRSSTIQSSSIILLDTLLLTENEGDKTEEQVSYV

## Cl.Clc1cccc(Nc2nc(Cc3ccccc3)nc3c2CCNCC3)c1
[1]
  concentration at 2 h: 29.2 ng/mL
[2]
  concentration at 2 h: 190 ng/mL
[3]
  dose excreted: 0.03%
[4]
  dose excreted: 0.03%
[5]
  MRT: 1.88 h
[6]
  Tmax: 3.5 h
[7]
  half-life: 12.7 h
[8]
  half-life: 2.25 h
Mus musculus [9]
  Activity: 3.475 g
Mus musculus [10]
  Activity: 3.776 g
Mus musculus [11]
  Activity: 3.127 g
Mus musculus [12]
  Activity: 0.329 g
Mus musculus [13]
  Activity: 0.033 g
Mus musculus [14]
  Activity: 0.057 g
Mus musculus [15]
  Activity: 3.394 g
Mus musculus [16]
  Activity: 0.344 g
Mus musculus [17]
  inhibition in vivo at 25 mg/kg: 15.2%
Mus musculus [18]
  inhibition in vivo at 50 mg/kg: 18.8%
Mus musculus [19]
  inhibition in vivo at 12.5 mg/kg: 24.9%
Mus musculus [20]
  inhibition in vivo at 12.5 mg/kg: 47.8%
Mus musculus [21]
  inhibition in vivo at 12.5 mg/kg: 98.6%
D(2) dopamine receptor
  IC50: 85.8 nM
[22]
  IC50: 900 nM
[23]
  IC50: 1060 nM
[24]
  IC50: 32 nM
